TRPC4 act – TRPC4 (mouse) channel activation; B-score at 10 µM; 0.49% of 310,000 active; Q9QUQ5; HEK293 TRPC4beta/mu-opioid, Fluo4 calcium fluorescence; stronger effect = higher value;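 active = B-score above 5 SD of library B-scores, and initial fluorescence ratio not above library mean plus 5 SD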;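 also: positive B-score marks a calcium rise read as TRPC4 activation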
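Incubation: 45 min room-temperature Fluo4 loading, 110 s read / System: HEK293 cells stably co-expressing mouse TRPC4beta and mu-opioid receptor / Signal: Fluo4 fluorescence, kinetic / Control set: buffer (low) and maximal DAMGO (high) / Measure: integrated baseline-normalised fluorescence ratio, converted to per-well B score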
Yeast superoxide – caloric restriction mimetics inhibiting age-related superoxide in yeast; 0.18% of 330,000 active; S. cerevisiae aged cells, superoxide DHE fluorescence; stronger effect = lower value; superoxide response (% of plate mean), % at 10 µM;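 active = superoxide response under a set limit, about three screen SD below normal, cut at about 65% in these data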;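 also: yeast aged for seven days with compound at 30 °C before DHE staining; 100% = average MFI of all compound-treated wells on the plate with controls excluded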
TRPC4 PAM – allosteric potentiators of mouse TRPC4 channel; 0.42% of 310,000 active; Q9QUQ5; HEK293 TRPC4beta/mu-opioid, DAMGO EC20, Fluo-4 Ca2+ flux; stronger effect = higher value; B-score at 10 µM;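 active = B-score of calcium response area above 5 SD of library B-scores, with initial fluorescence ratio within 5 SD of library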;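 also: B-score of integrated fluorescence ratio over time as area under calcium response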
TRPC4 inh – blocks the mouse TRPC4 cation channel. 0.39% of 300,000 active. HEK293 TRPC4beta/mu-opioid, DAMGO-evoked Fluo4 calcium flux; stronger effect = lower value. Q9QUQ5. B-score at 10 µM. AID 2247;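 active = B-score over 3 SD under the library average, no early fluorescence shift, positive overall ratio signal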
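Assay system: HEK293 cells with stable TRPC4beta plus mu-opioid receptor expression; Probe or stimulus: DAMGO in two steps, submaximal then maximal; Dosing: single-point compound dosing; Measured by: Fluo4 calcium-dye fluorescence, kinetic read; Read-out basis: B score from integrated Fluo4 fluorescence ratio.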
TRPC6 act – mouse TRPC6 channel activation | Q61143 | HEK293-TRPC6 membrane potential dye fluorescence; stronger effect = higher value | B-score at 10 µM | 0.13% of 310,000 active;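 active = B-score of the integrated fluorescence ratio above library mean plus 3 SD, and starting fluorescence ratio within library mean plus 5 SD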;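 also: higher score means more depolarization so channel activation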
TRPC6 inh – blocks the mouse TRPC6 cation channel; B-score at 10 µM; HEK293-TRPC6, membrane potential dye, ACh-evoked depolarization; stronger effect = lower value; 1.1% of 310,000 active; Q61143;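 active = B-score under library mean minus 3 SD, initial fluorescence not abnormally high, positive integrated signal ratio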;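 also: B-score derived from integrated fluorescence ratio over the kinetic read; more negative B-score means stronger inhibition of depolarization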
TRPC4 spec 2 – mouse TRPC4 off-target activity of TRPC6 inhibitors, second screen; shares compounds with TRPC6 inh; HEK293 TRPC4/MOR, membrane potential dye fluorescence; channel activated by saturating DAMGO dose; inhibition, % at 10 µM; 42% of 920 active;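 active = compounds whose fluorescence signal differed from control wells by over 3 SD, either direction, in both duplicate plates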
TRPC4 spec – selectivity of TRPC6 inhibitors: effect on mouse TRPC4. shares compounds with TRPC6 inh. HEK293 TRPC4/mu-opioid, membrane potential fluorescence. activity change, negative = inhibition, % at 10 µM. 61% of 920 active;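 active = rise or fall in signal beyond 3 SD of buffer-only wells in both replicate plates, either sign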;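 also: integrated kinetic ratio of fluorescence range over baseline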
HEK293 MPD ctr 2-1 – second counter-screen for TRPC6 inhibitors: parental HEK293 cells; parental HEK293 membrane potential dye fluorescence; maximal acetylcholine challenge after compound addition; AID 2779; shares compounds with TRPC6 inh; signal change vs control, % at 10 µM; 31% of 920 active;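 active = membrane potential signal moving either way by over 3 SD of the maximum-effect control, in both duplicate plates, meaning non-specific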
HEK293 MPD ctr-1 – counter-screen for TRPC6 inhibitors: effect in parental HEK293 cells | shares compounds with TRPC6 inh | parental HEK293 membrane potential dye fluorescence | membrane potential signal change, % at 10 µM | 60% of 920 active | AID 2780;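 active = membrane potential signal shifting up or down by more than 3 SD of buffer-only wells, on both duplicate plates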
HEK293 MPD ctr-2 – checks TRPC6 modulator effects in parental HEK293 cells; shares compounds with TRPC6 inh; membrane potential dye fluorescence; membrane potential signal change, % at 10 µM; 51% of 2,400 active;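 active = membrane potential signal moves up or down beyond 5 SD from buffer-only wells, on both duplicate plates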
HEK293 MPD ctr 2-2 – second check of TRPC6 modulator effects in parental HEK293 cells. shares compounds with TRPC6 inh. membrane potential dye fluorescence; after compound, maximal acetylcholine stimulation. inhibition, % at 10 µM. 14% of 2,400 active. AID 488926;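 active = membrane potential signal drops by more than 5 SD from the mean control signal, in both duplicate plates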;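 also: plate controls were acetylcholine ECmax control wells for no effect and buffer only wells for full effect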
TRPC4 ctr mod – mouse TRPC4 off-target activity of TRPC6 modulators. shares compounds with TRPC6 inh. HEK293 TRPC4/mu-opioid, membrane potential fluorescence. AID 488927. percent change from control (negative = decrease, positive = increase), % at 10 µM. 69% of 2,400 active;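 active = membrane potential signal moved up or down beyond 5 SD of buffer control wells, in both duplicate plates, actives on both sides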;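 also: plate controls were assay buffer wells for no effect and DAMGO maximal-effect wells for full effect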
TRPC4/MOR inh 2 – second selectivity test of TRPC6 modulators against mouse TRPC4. 55% of 2,400 active. inhibition, % at 10 µM. shares compounds with TRPC6 inh. HEK293 TRPC4/mu-opioid, membrane potential dye fluorescence; stimulated with maximal-effect DAMGO. AID 488928;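 active = drop in membrane potential signal beyond 5 SD of the control wells in both duplicate plates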;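 also: TRPC4 counter screen for TRPC6 hits run under conditions tuned for TRPC6 not TRPC4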
TRPC6 inh conf – confirmation of mouse TRPC6 inhibitors; shares compounds with TRPC6 inh; HEK293-TRPC6, membrane potential dye, ACh-evoked depolarization; inhibition, % at 10 µM; 43% of 3,300 active; AID 488960;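 active = fluorescence ratio falls more than 5 SD below the full-stimulation control mean, in both duplicate runs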;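 also: integrated fluorescence ratio of peak minus minimum over baseline after agonist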
TRPC6 act confirm – confirmation of mouse TRPC6 activators. shares compounds with TRPC6 inh. HEK293-TRPC6 membrane potential dye fluorescence, FDSS. activation, % at 10 µM. 11% of 2,800 active. AID 488961;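 active = ratio signal rise beyond 5 SD above unstimulated control wells' mean, seen in both duplicate runs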;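 also: plate controls were buffer EC0 wells for no effect and acetylcholine ECmax response for full effect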
Starred values were filed as active, the others as inactive; i = inactive; . = no result given. In the library only some 2.3% were active in any assay of this set; here they are far more common.

SMILES	TRPC4 act	Yeast superoxide	TRPC4 PAM	TRPC4 inh	TRPC6 act	TRPC6 inh	TRPC4 spec 2	TRPC4 spec	HEK293 MPD ctr 2-1	HEK293 MPD ctr-1	HEK293 MPD ctr-2	HEK293 MPD ctr 2-2	TRPC4 ctr mod	TRPC4/MOR inh 2	TRPC6 inh conf	TRPC6 act confirm
CC(C)(C)n1nnnc1C(c1cc2cc3c(cc2[nH]c1=O)OCCO3)N1CCSCC1 (stereo not given)	i	105	i	i	i	-5.2*	.	.	.	.	i	i	i	i	52%*	.
COc1ccc(S(=O)(=O)N2CCc3cc(OC)c(OC)cc3C2)cc1	i	97	i	i	i	-7.1*	i	i	i	i	.	.	.	.	i	i
CC(C)(C)NCc1cc(Cl)ccc1OCc1cccs1	i	102	i	i	i	-8*	40%*	58%*	30%*	32%*	.	.	.	.	108%*	.
COCCCn1c(=NC(C)=O)c(C#N)cc2c(=O)n3cccc(C)c3nc21	i	105	i	i	i	-6*	.	.	.	.	-140%*	i	-42%*	28%*	i	i
Cc1ccc(Cl)cc1N1CCN(CC(=O)Nc2ccc(CN3CCCCC3)cc2)CC1	i	93	i	i	i	-5.5*	.	.	.	.	152%*	i	19%*	76%*	44%*	.
Cc1cccc2c(N)c3c(nc12)N(C)CC3	i	101	i	i	i	-5.5*	.	.	.	.	-154%*	91%*	-36%*	81%*	78%*	i
Cc1ccn2c(Nc3ccc4c(c3)OCO4)c(-c3ccc(O)cc3)nc2c1	i	94	i	i	i	-7.1*	i	-14%*	i	-154%*	.	.	.	.	i	i
COc1ccc2oc(=O)c(C(=O)C[n+]3cccc(C)c3)cc2c1	i	106	i	i	i	-8.4*	i	-12%*	i	-137%*	.	.	.	.	i	i
Cn1nc(C(=O)Nc2ccc3c(c2)OCO3)c2ccccc2c1=O	i	94	i	i	i	i	.	.	.	.	.	.	.	.	.	.
Cc1ccc(NC(=S)N2CCN(S(=O)(=O)c3ccccc3)CC2)cc1	i	99	i	i	i	i	.	.	.	.	.	.	.	.	.	.
Cc1cc(OC(C)C(=O)NCCCN2CCOCC2)c2c(C)cc(=O)oc2c1 (stereo not given)	i	104	i	i	i	i	.	.	.	.	.	.	.	.	.	.
C=CC[C@@H](CC(=O)N(CCO)Cc1ccccc1)C(=O)N[C@@H](C)COC(=O)[C@@H](CC=C)CC(=O)OC(C)(C)C	.	91	.	.	.	.	.	.	.	.	.	.	.	.	.	.
O=C(CCc1cccc(Cl)c1)N1CCCC(Nc2ccccc2)C1 (stereo not given)	i	100	i	i	i	-8.6*	i	i	i	i	.	.	.	.	55%*	i
Cc1cccc2sc(N(CCCN(C)C)C(=O)c3ccc4ncsc4c3)nc12	i	99	i	i	i	-5*	.	.	.	.	i	i	i	78%*	45%*	i
Cc1ccn2c(Nc3ccccc3C)c(-c3ccccn3)nc2c1	i	82	i	i	i	-5.7*	.	.	.	.	-130%*	i	-27%*	81%*	i	i
CC(=O)COc1ccc2oc(=O)cc(-c3cc4ccccc4o3)c2c1	i	98	i	i	i	i	.	.	.	.	.	.	.	.	.	.
CCOC(=O)SC1=N/C(=C\c2ccc(N(C)C)cc2)C(=O)S1	i	135	i	i	12*	-6*	.	.	.	.	i	i	12%*	i	i	i
C=CCNc1oc(-c2ccco2)nc1S(=O)(=O)c1ccccc1	i	99	i	i	i	i	.	.	.	.	.	.	.	.	.	.
COCC1CCCCN1C(=O)C1CCN(c2nc(-c3ccccc3)nc3c2CCC3)CC1 (stereo not given)	i	83	i	i	i	i	.	.	.	.	.	.	.	.	.	.
O=C(NC1CCCN(Cc2ccc(Cl)cc2)C1)c1cccc(F)c1 (stereo not given)	i	102	i	i	i	i	.	.	.	.	.	.	.	.	.	.
CN(C)CCNC(=O)c1c(NC(=O)c2ccccc2)sc2c1CCCC2	97*	96	i	i	i	-5.6*	.	.	.	.	-150%*	i	-24%*	80%*	53%*	i
CCOc1cccc2sc(N(CCCN(C)C)C(=O)c3ccc(S(=O)(=O)N(C)CC4CCCO4)cc3)nc12 (stereo not given)	i	95	i	i	i	-7.4*	48%*	-14%*	i	i	.	.	.	.	i	i
CCN(CC)CCn1c(NC(=O)c2ccc(C)cc2)nc2ccccc21	i	102	i	i	i	i	.	.	.	.	.	.	.	.	.	.
O=C(O)c1ccc(NC2=Nc3cccc4cccc2c34)cc1	i	.	i	i	i	i	.	.	.	.	.	.	.	.	.	.
CC1C/C(=N/Nc2nc3ccccc3[nH]2)CC(C)(C)C1 (stereo not given)	i	81	i	i	i	-5.4*	.	.	.	.	i	i	i	48%*	i	i
Cc1ccnc(NS(=O)(=O)c2ccc(Oc3ccccc3)cc2)c1	i	101	i	i	i	i	.	.	.	.	.	.	.	.	.	.
COc1ccc(NC(=O)CCCN2C(=O)C3C4C=CC(C4)C3C2=O)c(OC)c1 (stereo not given)	i	92	i	i	i	i	.	.	.	.	.	.	.	.	.	.
Oc1ccc(CN2CCc3ccccc3C2)c2cccnc12	i	95	i	-5*	i	-7.3*	49%*	2.4%*	i	5.0%*	.	.	.	.	i	i
CCCOc1ncnc2c1[nH]c1ccccc12	i	86	i	i	i	i	.	.	.	.	.	.	.	.	.	.
CCCCc1cc(=O)oc2cc(OCC(=O)N3CCOCC3)ccc12	i	101	i	i	i	i	.	.	.	.	.	.	.	.	.	.

High-throughput results (PubChem BioAssay)
